In paper PMC9089800 (RSC Advances, 2018):

Key:
MCF7 = test: MTT growth inhibition / cytotoxicity assay, MCF7; assay type: cell-based, human; conditions: Homo sapiens, MCF7, 48 h, read-out: IC50 in μM MCF7, MTT, 48 h, 0–100 μM
MCF7 cells [1] = test: Immunostaining; assay type: cell-based, human; conditions: IC50 concentration, 12 hours
How it was run: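 Cells grown overnight as a monolayer on coverslips, then exposed to test compound for 12 h. Fixed in 3.7% formaldehyde for 20 min at room temperature in the dark. Permeabilised with 0.5% Tween-20 for 30 min, then blocked with 3% BSA. Stained 1 h with anti-α-tubulin, then 1 h with Alexa Fluor 594 secondary. DNA counterstained with Hoechst; mounted in DABCO/glycerol.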

caspase 9 = test: Western blot for apoptotic pathway; assay type: cell-based, human; conditions: MCF7, 24 h; 30 μM of 9, 20 μM of 10
How it was run: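 MCF7 cells exposed 24 h to DMSO vehicle or test compound. Lysed 20 min on ice in Tris pH 7.4/EDTA/NaCl/NaF/orthovanadate/0.5% Triton X-100, then cleared at 16000 × g at 4 °C. Protein quantified by Bradford; samples boiled in Laemmli buffer. SDS-PAGE, PVDF transfer, 3% milk/TBST block. Anti-caspase 9 overnight at 4 °C; HRP secondary; chemiluminescent detection.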

MCF7 cells [2] = test: DNA fragmentation assay; assay type: cell-based, human; conditions: MCF7, 24 h; 30 μM of 9, 20 μM of 10
MCF7 cells [3] = test: Cell cycle analysis by FACS; assay type: cell-based, human; conditions: MCF7, 24 h; 30 μM of 9, 20 μM of 10
How it was run: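 Cells seeded a day before; treated 24 h with test compound or DMSO vehicle (final DMSO <0.02%). Cells trypsinised, pelleted at 4 °C, fixed overnight at 4 °C in chilled 95% ethanol, and PBS-washed. Stained with propidium iodide plus RNase in PBS/2 mM MgCl2 for 20 min at 37 °C, then acquired by flow cytometry. Three repeats; mean sub-G1 population plotted.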

MCF10A = test: cells; assay type: cell-based; conditions: 48 h

Row | SMILES | IC50 (MCF7) | also measured
1 | C=C1[C@@H]2[C@H]3OC(=O)[C@@H](CN[C@@H](C)c4ccccc4)[C@@H]3CCC(=C)[C@@H]2C[C@@H]1O [Compound 4, (3R,3aS,6aR,8S,9aR,9bS)-8-Hydroxy-6,9-dimethylene-3-((((S)-1-phenylethyl)amino)methyl)decahydroazuleno[4,5-b]furan-2(3H)-one] | > 100 µM | –
2 | C=C1[C@@H]2[C@H]3OC(=O)[C@@H](CN[C@H](C)c4ccccc4)[C@@H]3CCC(=C)[C@@H]2C[C@@H]1O [Compound 6, (3R,3aS,6aR,8S,9aR,9bS)-8-Hydroxy-6,9-dimethylene-3-((((R)-1-phenylethyl)amino)methyl)decahydroazuleno[4,5-b]furan-2(3H)-one] | > 100 µM | –
3 | C=C1[C@@H]2[C@H]3OC(=O)[C@@H](CN[C@@H](C)c4cccc5ccccc45)[C@@H]3CCC(=C)[C@@H]2C[C@@H]1OC(C)=O [Compound 7, (3R,3aS,6aR,8S,9aR,9bS)-6,9-Dimethylene-3-((((S)-1-(naphthalen-1-yl)ethyl)amino)methyl)-2-oxododecahydroazuleno[4,5-b]furan-8-yl acetate] | > 100 µM | –
4 | C=C1[C@@H]2[C@H]3OC(=O)[C@@H](CN[C@@H](C)c4cccc5ccccc45)[C@@H]3CCC(=C)[C@@H]2C[C@@H]1O [Compound 8, (3R,3aS,6aR,8S,9aR,9bS)-8-Hydroxy-6,9-dimethylene-3-((((S)-1-(naphthalene-1-yl)ethyl)amino)methyl)decahydroazuleno[4,5-b] furan-2(3H)-one] | 75.8 ± 3 µM | –
5 | C=C1[C@@H]2[C@H]3OC(=O)[C@@H](CN[C@H](C)c4cccc5ccccc45)[C@@H]3CCC(=C)[C@@H]2C[C@@H]1O [Compound 10, (3R,3aS,6aR,8S,9aR,9bS)-8-Hydroxy-6,9-dimethylene-3-((((R)-1-(naphthalen-1-yl)ethyl)amino)methyl)decahydroazuleno[4,5-b] furan-2(3H)-one] | – | DNA fragmentation by Hoechst staining, tubulin morphology (MCF7 cells [1]): fragmented DNA; apoptotic pathway (caspase 9 immunoblot) (caspase 9): cleavage of caspase 9; fragmentation of genomic DNA (ladder on agarose gel) (MCF7 cells [2]): substantial fragmented DNA ladder; apoptotic (sub-G1) population (MCF7 cells [3]): significantly increased the apoptotic populations; IC50 (MCF10A; Homo sapiens, MCF-10A, read-out: IC50 in μM MCF10A): > 100 µM; cytotoxic effect on normal breast epithelial MCF10A cells (in words) (MCF10A; MTT): minimal cytotoxic effect
6 | C=C1[C@@H]2[C@H]3OC(=O)[C@@H](CN[C@H](C)C4CCCCC4)[C@@H]3CCC(=C)[C@@H]2C[C@@H]1O [Compound 11, (3R,3aS,6aR,8S,9aR,9bS)-3-((((R)-1-Cyclohexylethyl)amino)methyl)-8-hydroxy-6,9-dimethylenedecahydroazuleno[4,5-b]furan-2(3H)-one] | > 100 µM | –
7 | C=C1[C@@H]2[C@H]3OC(=O)[C@@H](CN[C@@H](C)C4CCCCC4)[C@@H]3CCC(=C)[C@@H]2C[C@@H]1O [Compound 12, (3R,3aS,6aR,8S,9aR,9bS)-3-((((S)-1-Cyclohexylethyl)amino)methyl)-8-hydroxy-6,9-dimethylenedecahydroazuleno[4,5-b]furan-2(3H)-one] | > 100 µM | –
8 | C=C1[C@@H]2[C@H]3OC(=O)[C@@H](CN4CCOCC4)[C@@H]3CCC(=C)[C@@H]2C[C@@H]1OC(C)=O [Compound 17, (3R,3aS,6aR,8S,9aR,9bS)-6,9-Dimethylene-3-(morpholinomethyl)-2-oxododecahydroazuleno[4,5-b]furan-8-yl acetate] | > 100 µM | –
9 | C=C1[C@@H]2[C@H]3OC(=O)[C@@H](CN4CCOCC4)[C@@H]3CCC(=C)[C@@H]2C[C@@H]1O [Compound 18, (3R,3aS,6aR,8S,9aR,9bS)-8-Hydroxy-6,9-dimethylene-3-(morpholinomethyl)decahydroazuleno[4,5-b]furan-2(3H)-one] | > 100 µM | –
10 | C=C1[C@@H]2[C@H]3OC(=O)[C@@H](CN4CCCC4)[C@@H]3CCC(=C)[C@@H]2C[C@@H]1O [Compound 19, (3R,3aS,6aR,8S,9aR,9bS)-8-Hydroxy-6,9-dimethylene-3-(pyrrolidin-1-ylmethyl)decahydroazuleno[4,5-b]furan-2(3H)-one] | > 100 µM | –
11 | C=C1[C@@H]2[C@H]3OC(=O)[C@@H](CN4CCCCC4)[C@@H]3CCC(=C)[C@@H]2C[C@@H]1O [Compound 20, (3R,3aS,6aR,8S,9aR,9bS)-8-Hydroxy-6,9-dimethylene-3-(piperidin-1-ylmethyl)decahydroazuleno[4,5-b]furan-2(3H)-one] | > 100 µM | –
12 | C=C1[C@@H]2[C@H]3OC(=O)[C@@H](COC)[C@@H]3CCC(=C)[C@@H]2C[C@@H]1O [Compound 22, (3R,3aS,6aR,8S,9aR,9bS)-8-Hydroxy-3-(methoxymethyl)-6,9-dimethylenedecahydroazuleno[4,5-b]furan-2(3H)-one] | > 100 µM | –
13 | C=C1[C@@H]2[C@H]3OC(=O)/C(=C/c4ccc(C)cc4)[C@@H]3CCC(=C)[C@@H]2C[C@@H]1OC(C)=O [Compound 23, (3aS,6aR,8S,9aR,9bS)-3-((E)-4-Methylbenzylidene)-6,9-dimethylene-2-oxododecahydroazuleno[4,5-b]furan-8-yl acetate] | > 100 µM | –
14 | C=C1[C@@H]2[C@H]3OC(=O)/C(=C/c4cccc(C(F)(F)F)c4)[C@@H]3CCC(=C)[C@@H]2C[C@@H]1OC(C)=O [Compound 24, (3aS,6aR,8S,9aR,9bS)-6,9-Dimethylene-2-oxo-3-((E)-3-(trifluoro-methyl)benzylidene)dodecahydroazuleno[4,5-b]furan-8-yl acetate] | > 100 µM | –
15 | C=C1[C@@H]2[C@H]3OC(=O)/C(=C/c4ccc(Cl)cc4)[C@@H]3CCC(=C)[C@@H]2C[C@@H]1OC(C)=O [Compound 25, (3aS,6aR,8S,9aR,9bS)-3-((E)-4-Chlorobenzylidene)-6,9-dimethylene-2-oxododecahydroazuleno[4,5-b]furan-8-yl acetate] | > 100 µM | –
16 | C=C1[C@@H]2[C@H]3OC(=O)/C(=C/c4c(OC)cccc4[N+](=O)[O-])[C@@H]3CCC(=C)[C@@H]2C[C@@H]1OC(C)=O [Compound 26, (3aS,6aR,8S,9aR,9bS)-3-((E)-2-Methoxy-6-nitrobenzylidene)-6,9-dimethylene-2-oxododecahydroazuleno[4,5-b]furan-8-yl acetate] | > 100 µM | –
17 | C=C1[C@@H]2[C@H]3OC(=O)/C(=C/c4ccc(C)c([N+](=O)[O-])c4)[C@@H]3CCC(=C)[C@@H]2C[C@@H]1OC(C)=O [Compound 27, (3aS,6aR,8S,9aR,9bS)-3-((E)-4-Methyl-3-nitrobenzylidene)-6,9-dimethylene-2-oxododecahydroazuleno[4,5-b]furan-8-yl acetate] | > 100 µM | –
18 | C=C1[C@@H]2[C@H]3OC(=O)/C(=C/c4ccc(NC(C)=O)c(C(F)(F)F)c4)[C@@H]3CCC(=C)[C@@H]2C[C@@H]1OC(C)=O [Compound 28, (3aS,6aR,8S,9aR,9bS)-3-((E)-4-Acetamido-3-(trifluoromethyl)benzylidene)-6,9-dimethylene-2-oxododecahydroazuleno[4,5-b] furan-8-yl acetate] | > 100 µM | –
19 | C=C1[C@@H]2[C@H]3OC(=O)/C(=C/c4ccccc4C)[C@@H]3CCC(=C)[C@@H]2C[C@@H]1OC(C)=O [Compound 29, (3aS,6aR,8S,9aR,9bS)-3-((E)-2-Methylbenzylidene)-6,9-dimethylene-2-oxododecahydroazuleno[4,5-b]furan-8-yl acetate] | 74 µM | –
20 | C=C1[C@@H]2[C@H]3OC(=O)/C(=C/c4ccc(C(=O)OC)cc4)[C@@H]3CCC(=C)[C@@H]2C[C@@H]1OC(C)=O [Compound 30, Methyl-4-((E)-((3aS,6aR,8S,9aR,9bS)-8-acetoxy-6,9-dimethylene-2-oxodecahydroazuleno[4,5-b]furan-3(2H)-ylidene)methyl)benzoate] | > 100 µM | –
21 | C=C1[C@@H]2[C@H]3OC(=O)/C(=C/c4ccccc4[N+](=O)[O-])[C@@H]3CCC(=C)[C@@H]2C[C@@H]1OC(C)=O [Compound 32, (3aS,6aR,8S,9aR,9bS)-6,9-Dimethylene-3-((E)-2-nitrobenzylidene)-2-oxododecahydroazuleno[4,5-b]furan-8-yl acetate] | 36.5 µM | –
22 | C=C1[C@@H]2[C@H]3OC(=O)/C(=C/c4ccc(Cl)cc4[N+](=O)[O-])[C@@H]3CCC(=C)[C@@H]2C[C@@H]1OC(C)=O [Compound 33, (3aS,6aR,8S,9aR,9bS)-3-((E)-4-Chloro-2-nitrobenzylidene)-6,9-dimethylene-2-oxododecahydroazuleno[4,5-b]furan-8-yl acetate] | > 100 µM | –
23 | C=C1[C@@H]2[C@H]3OC(=O)/C(=C/c4ccc(C)cc4[N+](=O)[O-])[C@@H]3CCC(=C)[C@@H]2C[C@@H]1OC(C)=O [Compound 34, (3aS,6aR,8S,9aR,9bS)-3-((E)-4-Methyl-2-nitrobenzylidene)-6,9-dimethylene-2-oxododecahydroazuleno[4,5-b]furan-8-yl acetate] | > 100 µM | –
